# Calls of active or inactive are those of the source. The rule behind the calls is not given here.
# Experiments:
# HCT-116 [1] = test: Induction of apoptosis in human HCT-116 cells assessed as early apoptotic cells at 0.5 uM incubated for 48 hrs by annexin V-FITC and PI staining based flow cytometry (reference value: 4.14 %); type: functional
# NCI-H460 [2] = test: Induction of apoptosis in human NCI-H460 cells assessed as early apoptotic cells at 1 uM incubated for 48 hrs by annexin V-FITC and PI staining based flow cytometry (reference value: 2.88 %); type: functional
# Histone deacetylase 1 [3] = molecular target: T1, Histone deacetylase 1 (Homo sapiens, UniProt Q13547); test: Inhibition of recombinant human HDAC1 using SIRT1 as substrate incubated for 10 mins followed by substrate addition and measured after 30 mins by fluorescence based assay
# T1 sequence (Q13547 whole entry): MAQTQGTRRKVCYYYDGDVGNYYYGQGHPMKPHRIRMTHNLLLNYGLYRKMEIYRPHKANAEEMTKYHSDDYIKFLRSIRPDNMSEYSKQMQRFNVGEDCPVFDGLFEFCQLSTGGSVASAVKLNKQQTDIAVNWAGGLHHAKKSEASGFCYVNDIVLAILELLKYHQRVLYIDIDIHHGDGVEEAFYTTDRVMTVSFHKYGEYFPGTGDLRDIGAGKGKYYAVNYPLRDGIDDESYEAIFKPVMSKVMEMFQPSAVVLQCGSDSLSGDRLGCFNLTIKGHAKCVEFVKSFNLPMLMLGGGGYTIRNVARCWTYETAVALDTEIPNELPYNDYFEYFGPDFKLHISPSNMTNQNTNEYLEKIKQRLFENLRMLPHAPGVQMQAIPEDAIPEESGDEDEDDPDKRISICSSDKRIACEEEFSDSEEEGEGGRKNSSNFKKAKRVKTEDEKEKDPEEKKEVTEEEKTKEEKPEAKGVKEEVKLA
# Summary of the method: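 IC50 values reported as means of at least two separate determinations, expressed as mean ±SD.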
# HepG2 [4] = test: Cytotoxicity against human HepG2 cells assessed as effect on cell morphology at 0.5 to 8 micromol incubated for 48 hrs by microscopic analysis; type: functional, cell-based; conditions: dose 0.5-8 µmol
# Summary of the method: (§1)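 Five cancer cell lines treated with compound or DMSO (0.1 %) for 48 h. Morphology inspected by light microscopy at 10× objective.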
# HCT-116 [5] = test: Induction of apoptosis in human HCT-116 cells assessed as late apoptotic cells at 2 uM incubated for 48 hrs by annexin V-FITC and PI staining based flow cytometry (reference value: 1.88 %); type: functional
# A-375 [6] = test: Induction of apoptosis in human A-375 cells assessed as viable cells at 2 uM incubated for 48 hrs by annexin V-FITC and PI staining based flow cytometry (reference value: 96.3 %); type: functional; conditions: read-out: Activity
# HeLa [7] = test: Induction of cell cycle arrest in human HeLa cells assessed as G2/M phase at 0.5 uM incubated for 24 hrs by PI staining based flow cytometry (reference value: 7.89 %); type: functional
# Summary of the method: (§2)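 Treatment at 2, 1 and 0.5 μM for 24 h, alongside CS055 and roscovitine, against a DMSO (0.1 %) blank. Cells then stained with propidium iodide and analyzed by flow cytometry.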
# HepG2 [8] = test: Antiproliferative activity against human HepG2 cells assessed as reduction in cell growth incubated for 72 hrs by CCK-8 assay; type: functional, cell-based; conditions: HepG2, 72 h
# Summary of the method: (§3)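 IC50 by CCK-8 assay across five solid-tumour lines (HCT116, HepG2, H460, HeLa, A375). Run only for compounds chosen after the single-concentration screen, with CS055 and roscovitine as references.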
# [9] = Half life in ICR mouse at 20 mg/kg, ip measured upto 24 hrs by LC-MS/MS analysis; conditions: in vivo
# Histone deacetylase 1 [10] = molecular target: T1, Histone deacetylase 1; test: Inhibition of recombinant human HDAC1 at 10 uM using SIRT1 as substrate incubated for 10 mins followed by substrate addition and measured after 30 mins by fluorescence based assay relative to control; conditions: time 40.0 min
# Summary of the method: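 Enzyme inhibition of HDAC1 measured at a single concentration of 10 µM, tested alongside the cell-growth screen.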
# HCT-116 [11] = test: Antiproliferative activity against human HCT-116 cells assessed as reduction in cell growth incubated for 72 hrs by CCK-8 assay; type: functional, cell-based; conditions: HCT-116, 72 h; summary of the method: as §3
# HCT-116 [12] = test: Cytotoxicity against human HCT-116 cells assessed as effect on cell morphology at 0.5 to 8 micromol incubated for 48 hrs by microscopic analysis; type: functional, cell-based; conditions: dose 0.5-8 µmol; summary of the method: as §1
# A-375 [13] = test: Cytotoxicity against human A-375 cells assessed as effect on cell morphology at 0.5 to 8 micromol incubated for 48 hrs by microscopic analysis; type: functional, cell-based; conditions: dose 0.5-8 µmol; summary of the method: as §1
# NCI-H460 [14] = test: Induction of apoptosis in human NCI-H460 cells assessed as necrotic cells at 0.5 uM incubated for 48 hrs by annexin V-FITC and PI staining based flow cytometry (reference value: 0.632 %); type: functional
# NCI-H460 [15] = test: Induction of apoptosis in human NCI-H460 cells assessed as necrotic cells at 1 uM incubated for 48 hrs by annexin V-FITC and PI staining based flow cytometry (reference value: 0.632 %); type: functional
# A-375 [16] = test: Induction of cell cycle arrest in human A-375 cells assessed as G2/M phase at 0.5 uM incubated for 24 hrs by PI staining based flow cytometry (reference value: 13.7 %); type: functional; summary of the method: as §2
# HeLa [17] = test: Induction of apoptosis in human HeLa cells assessed as necrotic cells at 2 uM incubated for 48 hrs by annexin V-FITC and PI staining based flow cytometry (reference value: 0.124 %); type: functional
# [18] = Clearance in ICR mouse at 4 mg/kg, iv measured upto 24 hrs by LC-MS/MS analysis; type: ADME, organism-based; conditions: in vivo
# Summary of the method: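 Male ICR mice (N=9). Single dose, either 4 mg/kg intravenous or 20 mg/kg intraperitoneal. Parameters derived: T1/2, Tmax, Cmax, AUC0-t, MRT0-t and CL, with F for the intraperitoneal arm.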
# HeLa [19] = test: Induction of apoptosis in human HeLa cells assessed as late apoptotic cells at 2 uM incubated for 48 hrs by annexin V-FITC and PI staining based flow cytometry (reference value: 0.870 %); type: functional
# HCT-116 [20] = test: Induction of apoptosis in human HCT-116 cells assessed as late apoptotic cells at 1 uM incubated for 48 hrs by annexin V-FITC and PI staining based flow cytometry (reference value: 1.88 %); type: functional
# HCT-116 [21] = test: Induction of apoptosis in human HCT-116 cells assessed as viable cells at 2 uM incubated for 48 hrs by annexin V-FITC and PI staining based flow cytometry (reference value: 93.9 %); type: functional; conditions: read-out: Activity
# HCT-116 [22] = test: Induction of apoptosis in human HCT-116 cells assessed as necrotic cells incubated for 48 hrs by annexin V-FITC and PI staining based flow cytometry; type: functional, cell-based; conditions: dose 0.5-2 µM
# HeLa [23] = test: Induction of apoptosis in human HeLa cells assessed as late apoptotic cells at 1 uM incubated for 48 hrs by annexin V-FITC and PI staining based flow cytometry (reference value: 0.870 %); type: functional
# NCI-H460 [24] = test: Induction of apoptosis in human NCI-H460 cells assessed as viable cells at 1 uM incubated for 48 hrs by annexin V-FITC and PI staining based flow cytometry (reference value: 90.4 %); type: functional; conditions: read-out: Activity
# NCI-H460 [25] = test: Antiproliferative activity against human H460 cells assessed as reduction in cell growth at 8 uM incubated for 72 hrs by CCK-8 assay relative to control; type: functional
# HCT-116 [26] = test: Induction of cell cycle arrest in human HCT-116 cells assessed as G2/M phase at 0.5 uM incubated for 24 hrs by PI staining based flow cytometry (reference value: 27.46 %); type: functional; summary of the method: as §2
# A-375 [27] = test: Induction of apoptosis in human A375 cells assessed as apoptosis rate at 2 uM incubated for 48 hrs by annexin V-FITC and PI staining based flow cytometry relative to control; type: functional
# A-375 [28] = test: Induction of apoptosis in human A-375 cells assessed as viable cells at 0.5 uM incubated for 48 hrs by annexin V-FITC and PI staining based flow cytometry (reference value: 96.3 %); type: functional; conditions: read-out: Activity
# NCI-H460 [29] = test: Induction of apoptosis in human NCI-H460 cells assessed as late apoptotic cells at 2 uM incubated for 48 hrs by annexin V-FITC and PI staining based flow cytometry (reference value: 6.11 %); type: functional
# HCT-116 [30] = test: Antiproliferative activity against human HCT-116 cells assessed as reduction in cell growth at 2 uM incubated for 72 hrs by CCK-8 assay relative to control; type: functional
# NCI-H460 [31] = test: Induction of apoptosis in human H460 cells assessed as apoptosis rate at 2 uM incubated for 48 hrs by annexin V-FITC and PI staining based flow cytometry relative to control; type: functional
structure (smiles),measurement,setting,value
Cc1ccc(Nc2nc(Cl)nc3c2ncn3Cc2ccc(C(=O)Nc3ccccc3N)cc2)cc1,Activity,HCT-116 [1],60.7%
same,Activity,NCI-H460 [2],18.6%
same,IC50,Histone deacetylase 1 [3],0.0707 µM
same,Activity,HepG2 [4],Active
same,Activity,HCT-116 [5],13.4%
same,viability at 2 µM,A-375 [6],7.6%
same,Activity,HeLa [7],51.85%
same,IC50,HepG2 [8],0.86 µM
same,half-life,[9],2.84 h
same,inhibition,Histone deacetylase 1 [10],88.7%
same,IC50,HCT-116 [11],0.58 µM
same,Activity,HCT-116 [12],Active
same,Activity,A-375 [13],Active
same,Activity,NCI-H460 [14],0.254%
same,Activity,NCI-H460 [15],0.871%
same,Activity,A-375 [16],57.03%
same,Activity,HeLa [17],0.243%
same,clearance,[18],23.3 mL/min/kg
same,Activity,HeLa [19],14.1%
same,Activity,HCT-116 [20],14%
same,viability at 2 µM,HCT-116 [21],9.72%
same,Activity,HCT-116 [22],Dose-dependent effect
same,Activity,HeLa [23],8.63%
same,viability at 1 µM,NCI-H460 [24],63.1%
same,inhibition at 8 µM,NCI-H460 [25],82.5%
same,Activity,HCT-116 [26],76.99%
same,Activity,A-375 [27],91.99%
same,viability at 0.5 µM,A-375 [28],16.4%
same,Activity,NCI-H460 [29],47.1%
same,inhibition at 2 µM,HCT-116 [30],76.3%
same,Activity,NCI-H460 [31],59.1%

# Source: ChEMBL document CHEMBL4765302, “Design, synthesis and biological evaluation of novel histone deacetylase1/2 (HDAC1/2) and cyclin-dependent Kinase2 (CDK2) dual inhibitors against malignant cancer” (Eur J Med Chem, 2020)
